Measured values reported in ChEMBL document CHEMBL4765392, “Development of coumarine derivatives as potent anti-filovirus entry inhibitors targeting viral glycoprotein” (Eur J Med Chem, 2020).

Experiments:
[1] = Inhibition of envelope glycoprotein in HIV pseudotyped Zaire Ebolavirus infected in human A549 cells assessed as reduction in virus entry measured after 48 hrs by luciferase reporter gene assay; assay type: cell-based; settings: A549, 48 h
Method in brief: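 A549 cells (5000/well, seeded 24 h prior) incubated 48 h with 3-fold serial compound dilutions premixed with HIV-backbone luciferase pseudovirions bearing EBOV GP. Entry quantified by luciferase signal, normalized to virus-alone cells. IC50 from logistic regression of dose-response curves.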

[2] = Cytotoxicity against human A549 cells assessed as reduction in cell viability by Celltiter-Glo assay; assay type: cell-based
Method in brief: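 Low-passage A549 cells seeded at 5000/well 24 h ahead, then exposed for 48 h to 3-fold serial compound dilutions in fresh media without virus. Viability read by CellTiter-Glo luminescence and normalized to medium-only cells. CC50 from logistic regression fit of dose-response curves.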

[3] = tested on: envelope glycoprotein of Zaire Ebolavirus; assay: Selectivity index, ratio of CC50 for human A549 cells to IC50 for inhibition of envelope glycoprotein in HIV pseudotyped Zaire Ebolavirus infected in human A549 cells assessed as reduction in virus entry; assay type: toxicity, cell-based; settings: read-out: Ratio CC50/IC50
Method in brief: (§1)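 IC50 wells also got HIV luciferase pseudovirions bearing MARV GP or EBOV GP, read by luciferase. CC50 wells got fresh media, read by CellTiter-Glo. Both values come from logistic dose-response fits, and the index is CC50 divided by IC50.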

[4] = tested on: envelope glycoprotein of Marburgvirus; assay: Selectivity index, ratio of CC50 for human A549 cells to IC50 for inhibition of envelope glycoprotein in HIV pseudotyped Marburgvirus infected in human A549 cells assessed as reduction in virus entry; assay type: toxicity, cell-based; settings: read-out: Ratio CC50/IC50; method in brief: as §1

Row | SMILES | IC50 [1] [µM] | CC50 [2] [µM] | selectivity ratio [3] | selectivity ratio [4]
1 | Cc1c(Cc2ccc(-c3ccc(C=O)c(F)c3)cc2)c(=O)oc2cc(OCC(O)CN3CCC(C(N)=O)CC3)ccc12 (stereo unspecified) | 10.9 | 62.4 | 5.7 | 11.9
2 | Cc1c(Cc2ccccc2)c(=O)oc2cc(OCC(O)CNc3ccccc3)ccc12 (stereo unspecified) | > 100 | > 100 |  | 1
3 | Cc1c(Cc2ccccc2)c(=O)oc2cc(OCC(O)CNc3nc4ccccc4[nH]3)ccc12 (stereo unspecified) | > 100 | > 100 |  | 1
4 | Cc1c(Cc2ccccc2)c(=O)oc2cc(OCC(O)CNCCc3ccccn3)ccc12 (stereo unspecified) | 3.6 | 54.9 | 15.6 | 9.3
5 | Cc1c(Cc2ccc(OC(F)(F)F)cc2)c(=O)oc2cc(OC[C@H](O)CN3CCC(C(N)=O)CC3)ccc12 | 0.9 | 52 | 55.7 | 36.3
6 | Cc1c(Cc2ccc(Cl)cc2)c(=O)oc2cc(OCC(O)CN3CCC(C(N)=O)CC3)ccc12 (stereo unspecified) | 2.5 | 40 | 16.3 | 13.8
7 | Cc1c(Cc2ccccc2)c(=O)oc2cc(OCC(O)CNCCCCCCO)ccc12 (stereo unspecified) | 1 | 40.3 |  | 16.6
8 | Cc1c(Cc2ccccc2)c(=O)oc2cc(OCC(O)CNCCCO)ccc12 (stereo unspecified) | 8.9 | 53.4 | 6 | 6.3
9 | Cc1c(Cc2ccccc2)c(=O)oc2cc(OCC(CN3CCC(C(N)=O)CC3)Oc3ccc(F)cc3)ccc12 (stereo unspecified) | 10.4 | 66.4 | 6.4 | 5.5
10 | Cc1c(Cc2ccc(F)cc2Cl)c(=O)oc2cc(OCC(O)CN3CCC(C(N)=O)CC3)ccc12 (stereo unspecified) | 3.1 | 90.8 | 29 | 7.7
11 | Cc1c(Cc2ccc(-c3ccc(Cl)cc3)cc2)c(=O)oc2cc(OCC(O)CN3CCC(C(N)=O)CC3)ccc12 (stereo unspecified) | 1.4 | 32.9 | 22.9 | 31.8
12 | NC(=O)C1CCN(CC(O)COc2ccc3c(C4CC4)c(Cc4ccccc4)c(=O)oc3c2)CC1 (stereo unspecified) | 9.4 | > 100 | > 10.6 | 15.3
13 | Cc1noc(C)c1-c1ccc(Cc2c(C)c3ccc(OCC(O)CN4CCC(C(N)=O)CC4)cc3oc2=O)cc1 (stereo unspecified) | 5.2 | 36.9 | 7.1 | 11.4
14 | Cc1c(Cc2ccccc2)c(=O)oc2cc(OCC(O)CNc3cc([N+](=O)[O-])ccc3O)ccc12 (stereo unspecified) | 81.3 | > 100 | 12 | 1
15 | Cc1c(Cc2ccc(-c3ccc(C#N)c(F)c3)cc2)c(=O)oc2cc(OCC(O)CN3CCC(C(N)=O)CC3)ccc12 (stereo unspecified) | 3.5 | 29.1 | 8.2 | 12.8
16 | COc1ccccc1-c1ccc(Cc2c(C)c3ccc(OCC(O)CN4CCC(C(N)=O)CC4)cc3oc2=O)cc1 (stereo unspecified) | 1.5 | 91.6 |  | 30
17 | Cc1c(Cc2ccccc2)c(=O)oc2cc(OCCCNc3nccs3)ccc12 | 18 | 50.1 | 2.8 | 3.1
18 | Cc1c(Cc2ccc(OC(F)(F)F)cc2)c(=O)oc2cc(OC[C@@H](O)CN3CCC(C(N)=O)CC3)ccc12 | 0.7 | 64.9 | 92.6 | 46.3
19 | Cc1c(Cc2ccc(-c3ccccc3)cc2)c(=O)oc2cc(OCC(O)CNc3nccs3)ccc12 (stereo unspecified) | 2.7 | 38.1 | 14.1 | 29.3

Row | SMILES | IC50 [1] [µM] | CC50 [2] [µM] | selectivity ratio [3] | selectivity ratio [4]
20 | COc1ccc(OC(COc2ccc3c(C)c(Cc4ccccc4)c(=O)oc3c2)CN2CCC(C(N)=O)CC2)cc1 (stereo unspecified) | 10.5 | 94.9 | 9.1 | 11.9
21 | C#CCNCC(O)COc1ccc2c(C)c(Cc3ccccc3)c(=O)oc2c1 (stereo unspecified) | 5.9 | 95.5 | 16.1 | 17.2
22 | Cc1c(Cc2ccc(C(C)(C)C)cc2)c(=O)oc2cc(OCC(O)CN3CCC(C(N)=O)CC3)ccc12 (stereo unspecified) | 11.7 | 14.7 | 1.3 | 2.5
23 | Cc1c(Cc2ccccc2C(F)(F)F)c(=O)oc2cc(OCC(O)CN3CCC(C(N)=O)CC3)ccc12 (stereo unspecified) | 1.6 | > 100 | > 63.8 | 33
24 | Cc1c(Cc2ccc(-c3ccc(C(F)(F)F)cc3)cc2)c(=O)oc2cc(OCC(O)CN3CCC(C(N)=O)CC3)ccc12 (stereo unspecified) | 1.2 | > 100 | > 85.7 | 76.9
25 | Cc1c(Cc2ccc(Br)cc2)c(=O)oc2cc(OCC(O)CN3CCC(C(N)=O)CC3)ccc12 (stereo unspecified) | 0.9 | > 100 | > 111 | 85.7
26 | Cc1c(Cc2ccc(-c3ccccc3C#N)cc2)c(=O)oc2cc(OCC(O)CN3CCC(C(N)=O)CC3)ccc12 (stereo unspecified) | 1.8 | 33.2 | 17.5 | 18.2
27 | COC(=O)c1ccc(Cc2c(C)c3ccc(OCC(O)CN4CCC(C(N)=O)CC4)cc3oc2=O)cc1 (stereo unspecified) | 7.5 | > 100 | > 13.3 | 11
28 | Cc1c(Cc2ccc(OC(F)(F)F)cc2)c(=O)oc2cc(OCC(O)CNCCc3ccncc3)ccc12 (stereo unspecified) | 2.2 | 14.3 | 6.6 | 10.7
29 | Cc1c(Cc2ccccc2)c(=O)oc2cc(OCC(O)CNn3ccnn3)ccc12 (stereo unspecified) | > 100 | > 100 |  | 1
30 | Cc1c(Cc2cccc3ccccc23)c(=O)oc2cc(OCC(O)CN3CCC(C(N)=O)CC3)ccc12 (stereo unspecified) | 1.5 | 42.4 | 28.5 | 36.6
31 | Cc1c(Cc2ccccc2)c(=O)oc2cc(OCC(O)CNC3CCOCC3)ccc12 (stereo unspecified) | 2.2 | 38.2 | 17.4 | 17.1
32 | Cc1c(Cc2ccccc2)c(=O)oc2cc(OCC(O)CNCC3CC3)ccc12 (stereo unspecified) | 3 | > 100 | > 33.3 | 31.6
33 | Cc1cc(F)ccc1Cc1c(C)c2ccc(OCC(O)CN3CCC(C(N)=O)CC3)cc2oc1=O (stereo unspecified) | 1.2 | > 100 | > 81.1 | 33.3
34 | Cc1c(Cc2ccccc2)c(=O)oc2cc(OCC(CN3CCC(C(N)=O)CC3)Oc3ccc([N+](=O)[O-])cc3)ccc12 (stereo unspecified) | 16 | 94.8 | 5.9 | 11.5
35 | Cc1c(Cc2ccccc2)c(=O)oc2cc(OCC(O)CNCc3cccs3)ccc12 (stereo unspecified) | 3.5 | 87.3 | 24.9 | 24.9
36 | COC(CNCCc1ccncc1)COc1ccc2c(C)c(Cc3ccccc3)c(=O)oc2c1 (stereo unspecified) | 2.8 | 16.6 | 5.9 | 9.6
37 | Cc1c(Cc2ccccc2)c(=O)oc2cc(OCC(O)CNCCc3cccnc3)ccc12 (stereo unspecified) | 1.3 | 27.4 | 20.5 | 16.4
38 | Cc1c(Cc2ccccc2)c(=O)oc2cc(OCC(O)CNc3ccc(Br)cc3)ccc12 (stereo unspecified) | > 100 | > 100 |  | 1
